Laboratory results: ChEMBL document CHEMBL3792381, “Amine-free melanin-concentrating hormone receptor 1 antagonists: Novel 1-(1H-benzimidazol-6-yl)pyridin-2(1H)-one derivatives and design to avoid CYP3A4 time-dependent inhibition” (Bioorg Med Chem, 2016)
≈ marks a conversion by molar mass, not a printed value. Each block holds one compound with its values, some of them ahead of it. Calls of active or inactive are those of the source. The rule behind the calls is not given here.

How the values were obtained:
[1] = biological target: Melanin-concentrating hormone receptor 1 (Rattus norvegicus, UniProt P97639); assay: Displacement of [125I]-MCH(4-19) from rat MCHR1 expressed in CHO cell membranes after 1 hr by liquid scintillation counting
Melanin-concentrating hormone receptor 1 (Rattus norvegicus, UniProt P97639), sequence (P97639 whole entry): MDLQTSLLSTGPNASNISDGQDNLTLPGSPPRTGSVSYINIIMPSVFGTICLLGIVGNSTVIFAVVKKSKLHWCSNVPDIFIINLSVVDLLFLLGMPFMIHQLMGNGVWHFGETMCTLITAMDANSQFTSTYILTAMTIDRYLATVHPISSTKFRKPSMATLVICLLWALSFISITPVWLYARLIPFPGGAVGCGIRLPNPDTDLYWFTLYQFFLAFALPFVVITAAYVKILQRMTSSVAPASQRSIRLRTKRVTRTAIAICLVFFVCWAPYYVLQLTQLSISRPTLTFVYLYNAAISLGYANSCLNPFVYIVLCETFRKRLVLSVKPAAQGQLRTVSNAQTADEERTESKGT
How it was run: (§1)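 Membranes from CHO cells stably expressing human or rat MCHR1, prepared by homogenization and 100,000×g centrifugation, in 20 mM Tris-HCl pH 7.5 with 5 mM EDTA and protease inhibitors. Incubated with test compound and [125I]-MCH(4–19) for 1 h at room temperature. Filtered on PEI-treated GF/C filters and counted by scintillation. Nonspecific binding defined with cold MCH(1–19). IC50 from duplicate experiment.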

CYP3A4 = CYP3A4 (Homo sapiens, UniProt P08684); assay: Time dependent inhibition of CYP3A4 in human liver microsomes assessed as conversion of testosterone to 6beta-hydroxytestosterone by measuring remaining activity at 30 uM by UPLC analysis in presence of NADPH generating system; type: ADME; details: read-out: Activity
CYP3A4, sequence (P08684 whole entry): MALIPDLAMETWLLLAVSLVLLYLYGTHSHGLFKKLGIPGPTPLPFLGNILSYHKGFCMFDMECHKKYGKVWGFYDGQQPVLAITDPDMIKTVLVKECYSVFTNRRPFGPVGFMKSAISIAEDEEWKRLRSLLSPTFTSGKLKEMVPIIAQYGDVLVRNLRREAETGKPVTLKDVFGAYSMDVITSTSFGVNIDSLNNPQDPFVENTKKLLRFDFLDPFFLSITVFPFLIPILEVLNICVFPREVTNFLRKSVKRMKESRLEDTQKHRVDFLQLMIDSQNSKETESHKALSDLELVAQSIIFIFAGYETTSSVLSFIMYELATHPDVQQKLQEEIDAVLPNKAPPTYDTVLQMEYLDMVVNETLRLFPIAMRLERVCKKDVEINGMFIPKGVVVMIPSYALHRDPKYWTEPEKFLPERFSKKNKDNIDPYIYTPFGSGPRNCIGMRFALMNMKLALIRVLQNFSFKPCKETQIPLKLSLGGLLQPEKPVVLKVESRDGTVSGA
How it was run: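 Single-point assay: test compound at 30 µM preincubated with human liver microsomes at 37 °C in phosphate buffer pH 7.4 with an NADPH-generating system. Residual CYP3A4 activity then measured as testosterone 6β-hydroxylation by UPLC. Percent remaining = activity with preincubation (% of DMSO control) over activity without preincubation; n = 2.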

[2] = biological target: T1, Melanin-concentrating hormone receptor 1 (Homo sapiens, UniProt Q99705); assay: Displacement of [125I]-MCH(4 to 19) from human MCHR1 expressed in CHO cell membranes after 1 hr by liquid scintillation counting; how it was run: as §1
T1 sequence (Q99705 whole entry): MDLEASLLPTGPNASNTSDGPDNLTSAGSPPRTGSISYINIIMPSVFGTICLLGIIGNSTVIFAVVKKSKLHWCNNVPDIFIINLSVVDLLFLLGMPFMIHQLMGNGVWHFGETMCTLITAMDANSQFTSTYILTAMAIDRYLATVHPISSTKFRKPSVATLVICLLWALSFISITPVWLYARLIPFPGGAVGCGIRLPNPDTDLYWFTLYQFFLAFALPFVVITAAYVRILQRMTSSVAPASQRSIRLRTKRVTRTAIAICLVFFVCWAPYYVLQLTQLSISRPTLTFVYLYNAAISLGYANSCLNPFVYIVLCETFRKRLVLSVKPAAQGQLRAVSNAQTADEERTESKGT

[3] = AUC( 0 to 8 hrs) Sprague-Dawley rat plasma at 1 mg/kg, po administered through cassette dosing by LC/MS/MS analysis; type: ADME, organism-based; parameters: dose 1 mg/kg, time < 8 hr, route oral
How it was run: (§2)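 Male SD rats (eight weeks old), fed, cassette-dosed iv at 0.1 mg/kg or orally at 1 mg/kg as a suspension in 0.5% methylcellulose; n = 3. Plasma obtained by centrifugation of blood, deproteinized with acetonitrile, and measured by LC/MS/MS. AUC covers 0–8 h. Bioavailability, total clearance and Vss are derived from the iv and po data.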

Rattus norvegicus [4] = assay: Anorectic effect in DIO-F344/Jcl rat assessed as cumulative food intake at 3 mg/kg, po dosed for 2 weeks and measured every 2 or 3 days relative to vehicle control; type: functional
How it was run: (§3)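 DIO-F344 rats, 41 weeks old, habituated and grouped as for the 2-day study. Dosed orally once daily for 2 weeks in 0.5% methylcellulose at 2 mL/kg, 1–3 h before dark onset, after weighing; n = 5 or 6. Food intake measured every 2 or 3 days; body weight change expressed as percent of initial weight; sibutramine was the positive control.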

[5] = Oral bioavailability in Sprague-Dawley rat plasma at 1 mg/kg administered through cassette dosing by LC/MS/MS analysis; type: ADME, organism-based; how it was run: as §2
Rattus norvegicus [6] = assay: Antiobesity activity in DIO-F344/Jcl rat assessed as reduction in body weight at 3 mg/kg, po dosed for 2 weeks and measured every 2 or 3 days relative to vehicle control; type: functional; parameters: scale not given: the % may be the effect or the level left; how it was run: as §3
[7] = Total clearance in Sprague-Dawley rat plasma at 0.1 mg/kg, iv administered through cassette dosing by LC/MS/MS analysis; type: ADME, organism-based; how it was run: as §2
Mus musculus [8] = assay: Antiobesity activity in wild-type litter mate mouse assessed as reduction in body weight at 10 and 30 mg/kg, po dosed for 3 days; type: functional, organism-based
How it was run: (§4)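 Male MCHR1-deficient and wild-type littermate mice, 27 weeks old, on high-fat diet from 7 weeks of age, housed individually and acclimated to tap-water dosing. Grouped by food intake from day −4 to day −1 and by day −1 body weight. Dosed orally once daily for 3 days in 0.5% methylcellulose at 10 mL/kg; n = 6. Body weight change and cumulative food intake measured over the 3 days.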

Rattus norvegicus [9] = assay: Anorectic effect in DIO-F344/Jcl rat assessed as inhibition of food intake at 10 mg/kg, po administered 2 hrs before onset of dark period for 2 days; type: functional; parameters: scale not given: the % may be the effect or the level left
How it was run: (§5)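 Male DIO-F344/Jcl rats, 45 weeks old, on high-fat diet from 5 weeks of age, singly housed on powdered high-fat diet and habituated to oral dosing with tap water. Grouped by day-0 food intake and body weight. Dosed orally once daily, suspended in 0.5% methylcellulose at 2 mL/kg, 2 h before dark onset, for 2 days; n = 6. Cumulative 2-day food intake is expressed relative to the vehicle group.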

Rattus norvegicus [10] = assay: Anorectic effect in DIO-F344/Jcl rat assessed as inhibition of food intake at 3 mg/kg, po administered 2 hrs before onset of dark period for 2 days; type: functional; parameters: scale not given: the % may be the effect or the level left; how it was run: as §5
Rattus norvegicus [11] = assay: Anorectic effect in orally dosed DIO-F344/Jcl rat assessed as inhibition of food intake administered 2 hrs before onset of dark period for 2 days; type: functional, organism-based; how it was run: as §5
[12] = Ratio of drug level in brain to plasma in po dosed DIO-F344/Jcl rat; type: ADME, organism-based; details: brain and plasma, read-out: BPR
Rattus norvegicus [13] = assay: Anorectic effect in DIO-F344/Jcl rat assessed as cumulative food intake at 10 mg/kg, po dosed for 2 weeks and measured every 2 or 3 days relative to vehicle control; type: functional; how it was run: as §3
[14] = Cmax in Sprague-Dawley rat at 1 mg/kg, po administered through cassette dosing by LC/MS/MS analysis; type: ADME, organism-based; parameters: dose 1 mg/kg, route oral; details: in vivo; how it was run: as §2
[15] = biological target: T1, Melanin-concentrating hormone receptor 1; assay: Antagonist activity at human MCHR1 expressed in CHO cells assessed as change in MCH(4 to 19)-stimulated Ca2+ concentration by Ca2+ mobilization assay; type: functional, cell-based
How it was run: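 CHO dhfr− cells stably transfected with human MCHR1 (clone 4), seeded at 20000 cells/well and cultured about 24 h. Loaded with Fluo4 calcium dye for 30 min at 37 °C. Test compound in 10 mM HEPES pH 7.4 buffer with 0.1% BSA added, then MCH(4–19) at 2 nM final. Fluorescence read every 2 s; inhibition rate (%) taken relative to ligand-alone and DMSO-alone wells.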

Rattus norvegicus [16] = assay: Antiobesity activity in DIO-F344/Jcl rat assessed as reduction in body weight at 10 mg/kg, po dosed for 2 weeks and measured every 2 or 3 days relative to vehicle control; type: functional; parameters: scale not given: the % may be the effect or the level left; how it was run: as §3
Mus musculus [17] = assay: Antiobesity activity in MCHR1-deficient mouse assessed as reduction in body weight at 10 and 30 mg/kg, po dosed for 3 days; type: functional, organism-based; how it was run: as §4
Brain = assay: Drug uptake in po dosed DIO-F344/Jcl rat brain; type: ADME, organism-based; details: in vivo
Rattus norvegicus [18] = assay: Trough plasma concentration in DIO-F344/Jcl rat at 10 mg/kg, po; type: ADME, organism-based; details: in vivo, read-out: Cmin
How it was run: (§6)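 Trough plasma concentration taken in the 2-week repeated oral dosing study in DIO-F344 rats. Unbound concentration obtained from total concentration and the unbound fraction in DIO rat plasma.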

[19] = Solubility of compound at pH 6.8; type: physicochemical; details: buffer
[20] = Tmax in Sprague-Dawley rat plasma at 1 mg/kg, po administered through cassette dosing by LC/MS/MS analysis; type: ADME, organism-based; how it was run: as §2
Plasma = assay: Free plasma concentration in DIO-F344/Jcl rat at 10 mg/kg, po; type: ADME, organism-based; details: in vivo; how it was run: as §6
Mus musculus [21] = assay: Anorectic effect in MCHR1-deficient mouse assessed as reduction in food intake at 10 and 30 mg/kg, po dosed for 3 days; type: functional, organism-based; how it was run: as §4
[22] = Fraction unbound in po dosed DIO-F344/Jcl rat plasma; type: ADME, organism-based
[23] = Volume of distribution in steady state in Sprague-Dawley rat plasma at 0.1 mg/kg, iv administered through cassette dosing by LC/MS/MS analysis; type: ADME, organism-based; details: read-out: Vdss; how it was run: as §2

Compound: Cn1c(C2CC2)nc2ccc(-n3ccc(OCc4csc(Cl)c4)cc3=O)cc21
- IC50 [1]: 9.3 nM
- activity at 30 µM (CYP3A4): 44%
- IC50 [2]: 14 nM

Compound: CCCn1c(C2CC2)nc2ccc(-n3ccc(OCc4ccc(Cl)cc4)cc3=O)cc21
- IC50 [1]: 110 nM
- IC50 [2]: 85 nM

Compound: Cc1c(C2CC2)nc2ccc(-n3ccc(OCc4ccc(Cl)cc4)cc3=O)nn12
- IC50 [2]: 380 nM

Compound: Cn1c(C2CC2)nc2ccc(-n3ccc(OCc4ccc(Cl)s4)cc3=O)cc21
- AUC(0-t) at 8 h [3]: 515 ng·h/mL
- Activity (Rattus norvegicus [4]): 11.6%
- bioavailability [5]: 23%
- Activity (Rattus norvegicus [6]): 2.2%
- clearance [7]: 7.5 mL/min/kg
- IC50 [1]: 11 nM
- Activity (Mus musculus [8]): Dose-dependent effect
- Activity (Rattus norvegicus [9]): 36.5%
- Activity (Rattus norvegicus [10]): 11.6%
- Activity (Rattus norvegicus [11]): Dose-dependent effect
- Kp [12]: 0.5
- activity at 30 µM (CYP3A4): 83%
- Activity (Rattus norvegicus [13]): 20.9%
- Cmax [14]: 165 ng/mL
- IC50 [15]: 24 nM
- IC50 [2]: 19 nM
- Activity (Rattus norvegicus [16]): 4.1%
- Activity (Mus musculus [17]): inactive
- Drug uptake (Brain): Active
- concentration (Rattus norvegicus [18]): 790 nM
- solubility [19]: 2.3 µg/mL (≈ 5.58 µM)
- Tmax [20]: 1 h
- Cp(f) (Plasma): 15.8 nM
- Activity (Mus musculus [21]): Dose-dependent effect
- fraction unbound [22]: 0.02
- Vd [23]: 0.92 L/kg

Compound: CCCc1nc2ccc(-n3ccc(OCc4ccc(F)cc4)cc3=O)cc2n1C
- IC50 [1]: 39 nM
- IC50 [2]: 34 nM

Compound: Cn1c(C2CC2)nc2ccc(-n3ccc(OCc4ccc(C(F)(F)F)s4)cc3=O)cc21
- AUC(0-t) at 8 h [3]: 2020 ng·h/mL
- bioavailability [5]: 57%
- clearance [7]: 4.75 mL/min/kg
- IC50 [1]: 13 nM
- Activity (Rattus norvegicus [9]): 20.3%
- Activity (Rattus norvegicus [10]): Active
- activity at 30 µM (CYP3A4): 97%
- Cmax [14]: 298 ng/mL
- IC50 [15]: 18 nM
- IC50 [2]: 16 nM
- solubility [19]: 0.25 µg/mL (≈ 0.561 µM)
- Tmax [20]: 2.7 h
- Vd [23]: 0.979 L/kg

Compound: Cn1c(C2CC2)nc2ccc(-n3ccc(OCc4cccc(Cl)c4)cc3=O)cc21
- IC50 [1]: 72 nM
- IC50 [2]: 100 nM

Compound: CCc1nc2ccc(-n3ccc(OCc4ccc(F)cc4)cc3=O)cc2n1C
- IC50 [1]: 38 nM
- IC50 [2]: 48 nM

Compound: Cn1c(C2CC2)nc2ccc(-n3ccc(OCc4ccc(Cl)cc4)cc3=O)cc21
- IC50 [1]: 21 nM
- IC50 [2]: 35 nM

Compound: Cc1c(C2CC2)nc2cnc(-n3ccc(OCc4ccc(Cl)cc4)cc3=O)cn12
- IC50 [2]: 44 nM

Continued, values first:

- IC50 [1]: 18 nM
- activity at 30 µM (CYP3A4): 25%
- IC50 [2]: 17 nM
Compound: Cn1c(C2CC2)nc2ccc(-n3ccc(OCc4cc(Cl)cs4)cc3=O)cc21

- IC50 [1]: 140 nM
- IC50 [2]: 90 nM
Compound: Cn1c(CC2CC2)nc2ccc(-n3ccc(OCc4ccc(F)cc4)cc3=O)cc21

- IC50 [1]: > 1000 nM
- IC50 [2]: > 1000 nM
Compound: Cn1c(CC(C)(C)C)nc2ccc(-n3ccc(OCc4ccc(F)cc4)cc3=O)cc21

- IC50 [1]: 29 nM
- activity at 30 µM (CYP3A4): 74%
- IC50 [2]: 28 nM
Compound: Cn1c(C2CC2)nc2ccc(-n3ccc(OCc4ccsc4)cc3=O)cc21

- IC50 [2]: > 1000 nM
Compound: Cc1c(C2CC2)nc2ncc(-n3ccc(OCc4ccc(Cl)cc4)cc3=O)cn12
